Results taken from ChEMBL document CHEMBL1275468, “Plasmid-mediated qnrB2 and carbapenemase gene bla(KPC-2) carried on the same plasmid in carbapenem-resistant ciprofloxacin-susceptible Enterobacter cloacae isolates” (2008).
≈ marks a conversion by molar mass, not a printed value.

What was measured:
Assay type in all cases: functional
Escherichia coli [1] = assay: Antimicrobial activity against Escherichia coli T-622 harboring expressing qnrB2 and beta-lactamase KPC-2 and SHV-12 gene by Etest
Outline: (§1)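 MIC read by Etest. Strains are E. coli GeneHogs (recA1) transformants. Plasmid DNA from clinical E. cloacae isolates was introduced by electroporation. Transformants were selected on LB agar with 100 μg/ml ampicillin, then PCR-screened for blaKPC, blaSHV and qnr genes.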

Escherichia coli [2] = assay: Antimicrobial activity against Escherichia coli T-625 harboring expressing qnrB2 and beta-lactamase KPC-2 and SHV-12 gene by Etest; outline: as §1
Escherichia coli [3] = assay: Antimicrobial activity against Escherichia coli GeneHogs by Etest
Outline: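 MIC read by Etest on the plasmid-free electroporation recipient, E. coli GeneHogs (recA1 mutant).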

Escherichia coli [4] = assay: Antimicrobial activity against Escherichia coli T-781 harboring expressing qnrB2 and beta-lactamase KPC-2 and SHV-12 gene by Etest; outline: as §1
Enterobacter cloacae [5] = assay: Antimicrobial activity against Enterobacter cloacae isolate 649 containing PFGE genetic clone B expressing qnrB2 and beta-lactamase KPC-2 and SHV-12 gene by Etest
Enterobacter cloacae [6] = assay: Antimicrobial activity against Enterobacter cloacae isolate 4469 containing PFGE genetic clone C expressing qnrB2 and beta-lactamase KPC-2 and SHV-12 gene by Etest
Enterobacter cloacae [7] = assay: Antimicrobial activity against Enterobacter cloacae isolate 151 containing PFGE genetic clone A expressing qnrB2 and beta-lactamase KPC-2 gene by Etest
Enterobacter cloacae [8] = assay: Antimicrobial activity against Enterobacter cloacae isolate 658 containing PFGE genetic clone B expressing qnrB2 and beta-lactamase KPC-2 and SHV-12 gene by Etest
Enterobacter cloacae [9] = assay: Antimicrobial activity against Enterobacter cloacae isolate 293 containing PFGE genetic clone A expressing qnrB2 and beta-lactamase KPC-2 and SHV-12 gene by Etest
Enterobacter cloacae [10] = assay: Antimicrobial activity against Enterobacter cloacae isolate 837 containing PFGE genetic clone B expressing qnrB2 and beta-lactamase KPC-2 and SHV-12 gene by Etest
Enterobacter cloacae [11] = assay: Antimicrobial activity against Enterobacter cloacae isolate 533 containing PFGE genetic clone A expressing qnrB2 and beta-lactamase KPC-2 and SHV-12 gene by Etest
Enterobacter cloacae [12] = assay: Antimicrobial activity against Enterobacter cloacae isolate 781 containing PFGE genetic clone B expressing qnrB2 and beta-lactamase KPC-2 and SHV-12 gene by Etest
Enterobacter cloacae [13] = assay: Antimicrobial activity against Enterobacter cloacae isolate 18 containing PFGE genetic clone A expressing qnrB2 and beta-lactamase KPC-2 and SHV-12 gene by Etest
Enterobacter cloacae [14] = assay: Antimicrobial activity against Enterobacter cloacae isolate 625 containing PFGE genetic clone A expressing qnrB2 and beta-lactamase KPC-2 and SHV-12 gene by Etest
Enterobacter cloacae [15] = assay: Antimicrobial activity against Enterobacter cloacae isolate 656 containing PFGE genetic clone A expressing beta-lactamase KPC-2 and SHV-12 gene by Etest
Enterobacter cloacae [16] = assay: Antimicrobial activity against Enterobacter cloacae isolate 1 containing PFGE genetic clone A expressing qnrB2 and beta-lactamase KPC-2 and SHV-12 gene by Etest
Enterobacter cloacae [17] = assay: Antimicrobial activity against Enterobacter cloacae isolate 140 containing PFGE genetic clone A expressing beta-lactamase KPC-2 and SHV-12 gene by Etest
Enterobacter cloacae [18] = assay: Antimicrobial activity against Enterobacter cloacae isolate 622 containing PFGE genetic clone A expressing qnrB2 and beta-lactamase KPC-2 and SHV-12 gene by Etest
Enterobacter cloacae [19] = assay: Antimicrobial activity against Enterobacter cloacae isolate 185 containing PFGE genetic clone A expressing qnrB2 aac(6')-Ib-cr and beta-lactamase KPC-2 and SHV-12 gene by Etest

Row | Molecule | MIC (Escherichia coli [1]) [µg/mL] | MIC (Escherichia coli [2]) [µg/mL] | MIC (Escherichia coli [3]) [µg/mL] | MIC (Escherichia coli [4]) [µg/mL] | MIC (Enterobacter cloacae [5]) [µg/mL] | MIC (Enterobacter cloacae [6]) [µg/mL] | MIC (Enterobacter cloacae [7]) [µg/mL] | MIC (Enterobacter cloacae [8]) [µg/mL] | MIC (Enterobacter cloacae [9]) [µg/mL] | MIC (Enterobacter cloacae [10]) [µg/mL] | MIC (Enterobacter cloacae [11]) [µg/mL] | MIC (Enterobacter cloacae [12]) [µg/mL] | MIC (Enterobacter cloacae [13]) [µg/mL] | MIC (Enterobacter cloacae [14]) [µg/mL] | MIC (Enterobacter cloacae [15]) [µg/mL] | MIC (Enterobacter cloacae [16]) [µg/mL] | MIC (Enterobacter cloacae [17]) [µg/mL] | MIC (Enterobacter cloacae [18]) [µg/mL] | MIC (Enterobacter cloacae [19]) [µg/mL]
1 | C[C@H]1[C@H](NC(=O)/C(=N\OC(C)(C)C(=O)O)c2csc(N)n2)C(=O)N1S(=O)(=O)O [AZTREONAM] | ≥ 64 | ≥ 64 | ≤ 1 | 32 (≈ 73.5 µM) | – | – | – | – | – | – | – | – | – | – | – | – | – | – | –
2 | CC(C)(O/N=C(\C(=O)N[C@@H]1C(=O)N2C(C(=O)[O-])=C(C[n+]3ccccc3)CS[C@H]12)c1csc(N)n1)C(=O)O [CEFTAZIDIME] | 32 (≈ 58.5 µM) | 32 (≈ 58.5 µM) | ≤ 1 | 32 (≈ 58.5 µM) | ≥ 64 | ≥ 64 | 16 (≈ 29.3 µM) | ≥ 64 | ≥ 64 | ≥ 64 | ≥ 64 | ≥ 64 | ≥ 64 | ≥ 64 | ≥ 64 | ≥ 64 | ≥ 64 | ≥ 64 | ≥ 64
3 | C[C@@H](O)[C@H]1C(=O)N2C(C(=O)O)=C(SCCNC=N)C[C@H]12 [IMIPENEM ANHYDROUS] | 4 (≈ 13.4 µM) | 8 (≈ 26.7 µM) | 0.125 (≈ 0.418 µM) | 3 (≈ 10 µM) | 32 (≈ 107 µM) | 24 (≈ 80.2 µM) | 12 (≈ 40.1 µM) | > 32 | > 32 | 6 (≈ 20 µM) | 4 (≈ 13.4 µM) | > 32 | 8 (≈ 26.7 µM) | 16 (≈ 53.4 µM) | 32 (≈ 107 µM) | 16 (≈ 53.4 µM) | > 32 | 24 (≈ 80.2 µM) | 8 (≈ 26.7 µM)
4 | C[C@H]1COc2c(N3CCN(C)CC3)c(F)cc3c(=O)c(C(=O)O)cn1c23.C[C@H]1COc2c(N3CCN(C)CC3)c(F)cc3c(=O)c(C(=O)O)cn1c23.O [LEVOFLOXACIN] | 0.023 | 0.094 | – | 0.047 | 0.75 | 0.5 | 0.5 | 1 | 0.75 | 0.75 | 0.38 | 0.5 | 0.5 | 0.5 | 0.5 | 0.38 | 0.094 | 0.5 | 0.5
5 | NCC[C@H](O)C(=O)N[C@@H]1C[C@H](N)[C@@H](O[C@H]2O[C@H](CN)[C@@H](O)[C@H](O)[C@H]2O)[C@H](O)[C@H]1O[C@H]1O[C@H](CO)[C@@H](O)[C@H](N)[C@H]1O [AMIKACIN] | ≤ 2 | ≤ 2 | ≤ 2 | ≤ 2 | ≤ 2 | ≤ 2 | ≤ 2 | ≤ 2 | 16 (≈ 27.3 µM) | 32 (≈ 54.6 µM) | ≤ 2 | ≤ 2 | ≤ 2 | ≤ 2 | ≤ 2 | ≤ 2 | ≤ 2 | ≤ 2 | ≤ 2
6 | C[C@@H](O)[C@H]1C(=O)N2C(C(=O)O)=C(S[C@@H]3CN[C@H](C(=O)Nc4cccc(C(=O)O)c4)C3)[C@H](C)[C@H]12 | 8 (≈ 16.8 µM) | 8 (≈ 16.8 µM) | 0.012 (≈ 0.0252 µM) | 12 (≈ 25.2 µM) | 16 (≈ 33.6 µM) | > 32 | > 32 | 12 (≈ 25.2 µM) | > 32 | 8 (≈ 16.8 µM) | 24 (≈ 50.5 µM) | > 32 | 4 (≈ 8.41 µM) | 24 (≈ 50.5 µM) | 16 (≈ 33.6 µM) | 32 (≈ 67.3 µM) | > 32 | 32 (≈ 67.3 µM) | 4 (≈ 8.41 µM)
7 | C[C@@H](O)[C@H]1C(=O)N2C(C(=O)O)=C(S[C@@H]3CN[C@H](C(=O)N(C)C)C3)[C@H](C)[C@H]12 [MEROPENEM] | 3 (≈ 7.82 µM) | 3 (≈ 7.82 µM) | 0.016 (≈ 0.0417 µM) | 2 (≈ 5.22 µM) | 4 (≈ 10.4 µM) | 8 (≈ 20.9 µM) | > 32 | 24 (≈ 62.6 µM) | 8 (≈ 20.9 µM) | 6 (≈ 15.6 µM) | 2 (≈ 5.22 µM) | > 32 | > 32 | 6 (≈ 15.6 µM) | 6 (≈ 15.6 µM) | 2 (≈ 5.22 µM) | 4 (≈ 10.4 µM) | 8 (≈ 20.9 µM) | 24 (≈ 62.6 µM)
8 | GENTAMICIN | > 16 | > 16 | < 1 | > 16 | > 16 | > 16 | > 16 | > 16 | > 16 | > 16 | > 16 | > 16 | > 16 | > 16 | > 16 | > 16 | > 16 | > 16 | > 16
9 | CCn1cc(C(=O)O)c(=O)c2ccc(C)nc21 [NALIDIXIC ACID] | 2 (≈ 8.61 µM) | 4 (≈ 17.2 µM) | 2 (≈ 8.61 µM) | 2 (≈ 8.61 µM) | 16 (≈ 68.9 µM) | 16 (≈ 68.9 µM) | 16 (≈ 68.9 µM) | 16 (≈ 68.9 µM) | 16 (≈ 68.9 µM) | 16 (≈ 68.9 µM) | 16 (≈ 68.9 µM) | 16 (≈ 68.9 µM) | 16 (≈ 68.9 µM) | 16 (≈ 68.9 µM) | 16 (≈ 68.9 µM) | 16 (≈ 68.9 µM) | 4 (≈ 17.2 µM) | 16 (≈ 68.9 µM) | 16 (≈ 68.9 µM)
